M1 agonist: M1 muscarinic receptor agonists, primary screen, CHO-M1 cells, Fluo-4 calcium, agonist mode | Muscarinic acetylcholine receptor M1 | Fluo-4 calcium fluorescence; active compounds read high | B-score at 10 µM | hit rate 3% among 64,000;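 active = fluorescence rise, raw or as B-score row- and column-corrected plate score, outside the 99.7% band of its plate's samples, either direction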
SF1 activator: activators of human SF-1, primary screen, cell-based, CHO-K1, Gal4-SF-1 LBD, luciferase luminescence; CHO-K1 Gal4-SF-1 LBD luciferase reporter; % increase over DMSO SF-1-specific signal; Steroidogenic factor 1 (Homo sapiens), Q13285; AID 522, 2006; activation, % at 10 µM; hit rate 1.9% among 65,000;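 active = activation above the mean activation of all tested compounds plus 3 SD, cut at about 50% in these data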
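Material: Gal4–SF-1 LBD one-hybrid luciferase reporter in CHO-K1 cells | Amount: 4,000 cells per well | Compound dosing: 10 µM single point, 1% DMSO | Schedule: 20 h compound treatment, 37 °C | Measured by: SteadyLite luciferase luminescence | Evaluation: Percent activation versus DMSO | Control set: DMSO-treated SF-1-transfected cells as negative, DMSO-treated mock-transfected cells lacking SF-1 as background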
D1 allo mod: D1 CRE-luciferase signal change, two-sided – cell-based, HEK293 D1, dopamine EC30, D1 allosteric modulator project, primary screen. hit rate 5.9% among 58,000. D(1A) dopamine receptor (Homo sapiens), P21728. AID 641, 2007. B-score at 10 µM. dopamine EC30 potentiation; actives deviate in either direction;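 active = luminescence count or its row- and column-corrected plate score outside the 99.7% band of the plate's sample wells, on either side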
Target sequence (P21728 whole entry, looked up): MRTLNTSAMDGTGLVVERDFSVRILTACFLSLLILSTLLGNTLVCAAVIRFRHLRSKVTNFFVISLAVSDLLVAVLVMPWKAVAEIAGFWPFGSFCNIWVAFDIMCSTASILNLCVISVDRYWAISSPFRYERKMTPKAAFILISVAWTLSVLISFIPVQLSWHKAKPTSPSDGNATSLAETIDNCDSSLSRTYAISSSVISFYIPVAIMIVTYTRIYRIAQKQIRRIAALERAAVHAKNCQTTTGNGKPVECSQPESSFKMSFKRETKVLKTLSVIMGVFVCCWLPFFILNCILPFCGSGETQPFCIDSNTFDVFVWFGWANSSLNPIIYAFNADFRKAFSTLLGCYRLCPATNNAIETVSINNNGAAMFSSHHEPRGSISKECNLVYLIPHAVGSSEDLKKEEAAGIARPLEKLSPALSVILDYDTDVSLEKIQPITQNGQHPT
Htt clearance: clearance of mutant huntingtin inclusions, primary screen, imaging, HeLa Exon1htt(103Q)mCFP, confocal imaging; hit rate 0.42% among 47,000; aggregate imaging; zero = plate's median compound well; inhibition, % at 1.5 µM;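 active = inhibition of aggregate fluorescence above about 70%, also judged a hit by eye on the cell image, limit read from the data, passing the limit was not always enough; inconclusive = no rule stated for this call; inactive = not judged a hit on image review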;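 also: cells exposed to compound for three days before fixation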
RORa activator: activators of orphan receptor RORA, primary screen, cell-based, luminescence. Nuclear receptor ROR-alpha (Homo sapiens), P35398. CHO-K1 Gal4-RORA LBD luciferase reporter; percent increase over mock-subtracted basal signal. activation, % at 10 µM. hit rate 1.5% among 65,000. AID 560, 2006;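 active = activation above the mean of all tested compounds plus 3 SD, cut at about 49% in these data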;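 also: 0% = DMSO-treated RORA cells and 100% = added signal equal to DMSO minus mock-transfected cells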
M1 antagonist: antagonists of rat M1 muscarinic receptor | B-score at 10 µM | CHO-M1 cells, Fluo-4 calcium, ACh EC80 antagonist mode; active compounds read low | hit rate 3.4% among 64,000 | Muscarinic acetylcholine receptor M1 (Rattus norvegicus), P08482;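 active = calcium fluorescence response, raw or row-and-column corrected B-score, differing from the plate sample mean either way at a set confidence level, mostly lower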
The depositor's hits bear a star; ? = inconclusive; / = no result shown. Most compounds without a hit are left out; they make up all but 11% or so of the library.

SMILES	M1 agonist	SF1 activator	D1 allo mod	Htt clearance	RORa activator	M1 antagonist
Nc1cccc2c1C(=O)N(c1ccccc1)C2=O	70*	-7	2.5	/	6	-0.37
COCCNc1oc(-c2ccc(Cl)cc2)nc1C#N	-0.2	40	0.62	-33	34	-0.34
O=S1(=O)N=C(Nc2nc3c(s2)CCCC3)c2ccccc21	-0.37	51*	-2.7	-16	96*	-0.25
CCC(=O)c1ccc(OCC(O)Cn2cnc3ccccc32)cc1 (centres undefined)	-1.6	-9	/	/	-7	-0.013
COCCCNC(=O)c1cn(Cc2c(F)cccc2Cl)nn1	0.28	-6	-3.9*	-36	-12	0.092
O=C(Nc1nnc(C(F)(F)F)s1)c1cccnc1	-0.41	60*	-1.6	/	66*	0.82
O=C(NCc1ccccn1)C1CC(c2ccc(Cl)c(Cl)c2)=NO1 (centres undefined)	/	/	/	6	/	/
COc1ccccc1NC(=O)CSc1nc(O)cc(=O)[nH]1	0.18	-7	-0.47	/	32	-0.96
CC(=O)NN1C(=O)c2ccc(Oc3cccc([N+](=O)[O-])c3)cc2C1=O	/	/	/	13	/	/
Cc1ccccc1C(=O)NC1CCN(C(=O)N(c2ccccc2)c2ccccc2)CC1	/	/	/	9	/	/
CCOC(=O)c1nc(NCc2cccnc2)c2ccccc2n1	0.42	30	2.7*	47	18	0.25
N#Cc1ccc(NC(=O)c2cc3cc4c5c(c3oc2=N)CCCN5CCC4)cc1	166*	18	0.29	/	-2	0.19
COc1cc2nc(N(C)C)nc(N)c2cc1OC	-0.49	1	-4.6*	/	5	0.96
COC(=O)c1cc(=O)n2c(-c3ccccc3)csc2n1	0.032	-2	0.018	25	-10	0.022
CCSc1nnc(NC(=O)c2cc(C)oc2C)s1	0.41	76*	0.29	/	60*	-0.001
CC(C)c1ccc(OCC(O)CN2CCN(c3ccccc3)CC2)cc1 (centres undefined)	0.27	-1	-4.5*	13	3	-1.7
CN(CC(=O)Nc1ccncc1)S(=O)(=O)c1ccc(Cl)cc1	-0.69	-12	-0.99	/	-20	-0.23
Cn1c(=O)c2c(nc(CN3CCc4ccccc4C3)n2CC(=O)c2ccccc2)n(C)c1=O	-0.047	-7	1.8	-72	-8	-0.9
Cc1nn(-c2ccccc2)c2sc(C(=O)N3CCOCC3)cc12	-0.92	94*	1.9	-30	58*	-0.026
CC(c1ccco1)N(C(=O)COc1ccc(Cl)cc1)c1ccccn1 (centres undefined)	-0.065	-22	-0.51	/	-40	0.65
CCOC(=O)C1CCCN(S(=O)(=O)c2cc(OCC(N)=O)c(C)cc2Cl)C1 (centres undefined)	-1.7	8	0.12	71*	-7	-0.23
COC(=O)c1sccc1NC(=O)Cn1cnc2c1c(=O)n(C)c(=O)n2C	-0.8	2	-0.44	-59	-15	-0.038
O=C(c1ccco1)N1CCN(C(=O)c2cccn3c(=O)c4c5c(sc4nc23)CCCC5)CC1	1.1	24	3.8*	/	-10	0.11
CC(=O)NC1(C(F)(F)F)C(=O)Nc2c1c(=O)n(C)c(=O)n2C (centres undefined)	0.26	-9	-0.11	30	-10	0.22
C=CCn1c(SCC(=O)/C(C#N)=C(\C)N)nnc1C1CCCCC1	0.06	-8	-1.2	/	5	0.59
SMILES	M1 agonist	SF1 activator	D1 allo mod	Htt clearance	RORa activator	M1 antagonist
COc1ccc(OC)c(NC(=O)CC(NCCC2=CCCCC2)C(=O)O)c1 (centres undefined)	-1.2	-8	0.89	4	-8	-0.35
Cc1sc2nc3n(c(=O)c2c1C)Cc1ccccc1-3	0.65	56*	0.28	/	73*	-0.81
O=C(Nc1ccc2c(c1)OCO2)OCc1ccccc1	0.56	18	1.4	-16	12	0.15
COCCn1c(COc2ccc(C)cc2)nc2ccccc21	0.043	50*	-0.69	/	40	0.63
COC(=O)c1cc2ccsc2n1Cc1nc(-c2ccc(Cl)cc2)oc1C	/	/	/	46	/	/
O=C(NCc1ccccc1)c1noc2c1CCCCC2	0.49	52*	0.19	-19	30	-0.21
Nc1nnc(C(c2ccccc2)c2ccccc2)s1	/	/	/	-36	/	/
COC(=O)c1oc2ccc(Br)cc2c1NC(=O)CCN1CCOCC1	0.4	4	-0.23	/	-6	1
O=C(Nc1ccc2nsnc2c1)c1ccc2c(c1)OCO2	0.27	3	-4*	18	-6	0.62
Cc1cc2oc(=O)cc(CN3CCN(Cc4ccccc4)CC3)c2cc1Cl	0.49	-16	-0.89	/	-8	-0.31
COC(=O)c1ccc(CSc2nc3ccccc3c(=O)n2CC(C)C)o1	/	/	/	24	/	/
O=c1c2cnn(-c3ccc(F)cc3)c2ncn1Cc1ccccc1	/	/	/	-12	/	/
COc1cc(C2C3=C(CC(C)(C)CC3=O)Nc3c2c(=O)[nH]c(=O)n3Cc2ccccc2)ccc1O (centres undefined)	-1.6	0	-0.29	/	7	0.32
CCc1nc(N[C@@H](Cc2c[nH]c3ccccc23)C(=O)O)c2oc3ccccc3c2n1	0.4	-4	1.3	/	6	0.2
CCOC(=O)N1CCC(n2c(SCC(=O)N3CCC(C)CC3)nc3ccccc3c2=O)CC1	/	/	/	13	/	/
COc1ccc(COC(=O)NNC(=O)c2ccccc2Cl)cc1	/	/	/	11	/	/
CCN(C1CCCCC1)S(=O)(=O)c1ccc(S(=O)(=O)NCCc2ccncc2)cc1	0.85	-5	-0.11	/	10	0.43
O=c1cc(CN2CCN(Cc3ccccc3)CC2)c2cc(Cl)ccc2o1	0.39	4	-4.2*	7	7	-0.62
Cc1ccc2c(c1C)NC(C(=O)O)C1CC=CC21 (centres undefined)	-0.61	-6	-0.66	/	11	-0.066
O=C1NC(=S)S/C1=C1\Sc2ccccc2N1CCCS(=O)(=O)O	-1.5	-8	-2.9*	/	-4	0.05
Cn1c(CSCc2ccc(F)cc2)nnc1SCC(=O)Nc1nccs1	-1.1	-10	-0.52	/	8	-1.3
CCC(=O)Nc1cc2nn(-c3ccccc3)nc2cc1Cl	-0.91	-18	-5.4*	/	10	-1.3
O=C(CN1CCOc2ccccc21)N1CCN(c2cccc(Cl)c2)CC1	-0.34	-13	-0.31	/	-3	-0.077
Cn1cccc1CNC(=O)Nc1ccc(Cl)cc1	-0.68	54*	-0.76	-77	16	-0.23
Cc1ccc2c(c1)N(Cc1ccncc1)C(=O)C(C)O2 (centres undefined)	-0.1	-12	-0.098	/	-1	0.58
SMILES	M1 agonist	SF1 activator	D1 allo mod	Htt clearance	RORa activator	M1 antagonist
Cc1c(C(=O)Nc2ccc3c(c2)OCO3)sc2ncn(CC(=O)N3CC(C)CC(C)C3)c(=O)c12 (centres undefined)	/	/	/	-62	/	/
COc1ccc2c(c1OC)C(=O)N(c1cccc(C)c1)C2	-0.6	11	-1.8	-7	12	-0.31
O=c1c(Cc2ccccc2O)c(O)nc2n1CCCS2	0.63	6	-2.3*	/	-2	0.083
O=C(O)C1C2C=CC(C2)C1C(=O)NCCCn1ccnc1 (centres undefined)	0.33	12	-0.6	15	-1	0.19
COC(=O)c1c(C)[nH]c(C(=O)OCc2ccc(F)cc2)c1C	0.084	60*	1.3	/	30	1
Cc1cc(C2C(C#N)=C(N)SC(N)=C2C#N)c(C)s1	3.3*	-4	-0.12	-53	5	0.24
CC1CCN(S(=O)(=O)c2cn(CC(=O)N3CCN(C)CC3)c(=O)c3ccccc23)CC1	-0.099	13	-0.26	-20	-14	0.12
COc1ccc(C(=O)Nc2nc3ccccc3[nH]2)cc1OC	0.11	50*	-1.9	-13	18	0.36

Screens: PubChem BioAssay, several laboratories
